For data set [1], the target named is T1, Hexokinase-4 (Homo sapiens, UniProt P35557).
T1 sequence (P35557 whole entry): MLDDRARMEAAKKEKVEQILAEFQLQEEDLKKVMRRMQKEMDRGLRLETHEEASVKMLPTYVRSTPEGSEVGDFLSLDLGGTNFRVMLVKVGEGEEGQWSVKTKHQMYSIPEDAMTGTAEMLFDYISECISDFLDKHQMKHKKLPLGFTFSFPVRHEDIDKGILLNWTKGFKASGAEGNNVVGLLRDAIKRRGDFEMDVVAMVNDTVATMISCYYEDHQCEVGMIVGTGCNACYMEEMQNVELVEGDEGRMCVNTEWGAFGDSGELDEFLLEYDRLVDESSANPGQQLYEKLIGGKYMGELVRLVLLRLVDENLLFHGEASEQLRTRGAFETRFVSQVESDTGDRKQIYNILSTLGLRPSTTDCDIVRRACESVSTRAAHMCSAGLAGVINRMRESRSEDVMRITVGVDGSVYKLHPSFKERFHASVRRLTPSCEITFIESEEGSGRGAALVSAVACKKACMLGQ
As to the kind of experiment: Induction of human pancreatic glucokinase activity at 5 mM glucose concentration. An outline of the steps:
(§1)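 Enzymatic assay with purified recombinant human pancreatic or liver glucokinase, read as fold increase in activity at 5.0 mM glucose. EC50 is the mean of at least duplicate runs. For the pancreatic enzyme, glucose S0.5 and Vmax were also determined.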

Data set [2] in a line: Bioavailability in mouse. Type of data set: ADME, organism-based. The conditions noted are these: in vivo. An outline of the steps:
(§2)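 Pharmacokinetics in mice and dogs after a single intravenous dose and a single oral dose. Clearance, volume of distribution, elimination half-life and oral bioavailability (F) were derived.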

Data set [3] is described as follows: Bioavailability in dog. The conditions noted are these: in vivo. Type of data set: ADME, organism-based, Canis lupus familiaris. Put shortly:
as §2

A short description of data set [4]: Elimination half life in mouse. Type of data set: ADME, organism-based. The note with it: in vivo, read-out: beta t1/2 (converted). Put shortly: as §2
A short description of data set [5]: Elimination half life in dog. Type of data set: ADME, organism-based, Canis lupus familiaris. The note with it: in vivo, read-out: beta t1/2 (converted). An outline of the steps: as §2
Data set [6] can be described thus: Volume of distribution in mouse. Type of data set: ADME, organism-based. The note with it: in vivo. An outline of the steps: as §2
Data set [7] can be described thus: Volume of distribution in dog. Type of data set: ADME, organism-based, Canis lupus familiaris. The conditions noted are these: in vivo. Put shortly: as §2
Data set [8] is described as follows: Clearance in dog. It is filed as ADME, organism-based, Canis lupus familiaris. The conditions noted are these: in vivo. Put shortly:
as §2

The nature of data set [9]: Clearance in mouse. Type of data set: ADME, organism-based. The conditions noted are these: in vivo. Put shortly: as §2
In the next data set the target is Cytochrome P450 3A4 (Homo sapiens, UniProt P08684). Briefly: Inhibition of CYP3A4 (unknown origin) at 25 to 50 uM. Type of data set: ADME.
Cytochrome P450 3A4, sequence (P08684 whole entry): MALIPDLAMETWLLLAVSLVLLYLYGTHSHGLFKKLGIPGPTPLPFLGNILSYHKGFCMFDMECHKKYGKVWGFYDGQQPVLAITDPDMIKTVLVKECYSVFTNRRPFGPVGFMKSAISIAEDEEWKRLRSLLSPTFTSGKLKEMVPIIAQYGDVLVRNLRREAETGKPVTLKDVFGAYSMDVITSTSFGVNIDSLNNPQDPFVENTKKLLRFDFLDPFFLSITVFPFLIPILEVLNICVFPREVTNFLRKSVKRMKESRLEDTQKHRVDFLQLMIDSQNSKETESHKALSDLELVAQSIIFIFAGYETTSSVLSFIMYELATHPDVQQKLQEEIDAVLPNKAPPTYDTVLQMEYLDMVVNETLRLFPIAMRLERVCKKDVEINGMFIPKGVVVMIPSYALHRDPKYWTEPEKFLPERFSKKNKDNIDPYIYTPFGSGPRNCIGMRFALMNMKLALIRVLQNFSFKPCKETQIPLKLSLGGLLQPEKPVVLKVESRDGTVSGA
For a further data set, the target named is Cytochrome P450 2D6 (Homo sapiens, UniProt P10635). As to the kind of experiment: Inhibition of CYP2D6 (unknown origin) at 25 to 50 uM. It is filed as ADME.
Cytochrome P450 2D6, sequence (P10635 whole entry): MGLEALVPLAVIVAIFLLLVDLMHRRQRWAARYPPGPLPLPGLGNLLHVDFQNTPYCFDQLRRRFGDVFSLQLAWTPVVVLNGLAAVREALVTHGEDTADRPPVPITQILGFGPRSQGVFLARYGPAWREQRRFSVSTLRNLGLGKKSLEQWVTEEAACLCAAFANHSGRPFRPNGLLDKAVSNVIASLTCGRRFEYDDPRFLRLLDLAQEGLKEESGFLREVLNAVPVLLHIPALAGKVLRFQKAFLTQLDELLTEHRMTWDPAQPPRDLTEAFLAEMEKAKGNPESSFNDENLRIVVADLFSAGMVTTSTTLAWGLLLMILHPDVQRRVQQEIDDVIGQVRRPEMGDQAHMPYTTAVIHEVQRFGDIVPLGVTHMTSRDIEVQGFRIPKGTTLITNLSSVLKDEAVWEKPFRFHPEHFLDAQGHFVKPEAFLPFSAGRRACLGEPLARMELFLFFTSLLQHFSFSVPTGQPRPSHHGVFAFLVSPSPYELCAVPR
The next data set deals with Cytochrome P450 2C19 (Homo sapiens, UniProt P33261). Briefly: Inhibition of CYP2C19 (unknown origin) at 25 to 50 uM. It is filed as ADME.
Cytochrome P450 2C19, sequence (P33261 whole entry): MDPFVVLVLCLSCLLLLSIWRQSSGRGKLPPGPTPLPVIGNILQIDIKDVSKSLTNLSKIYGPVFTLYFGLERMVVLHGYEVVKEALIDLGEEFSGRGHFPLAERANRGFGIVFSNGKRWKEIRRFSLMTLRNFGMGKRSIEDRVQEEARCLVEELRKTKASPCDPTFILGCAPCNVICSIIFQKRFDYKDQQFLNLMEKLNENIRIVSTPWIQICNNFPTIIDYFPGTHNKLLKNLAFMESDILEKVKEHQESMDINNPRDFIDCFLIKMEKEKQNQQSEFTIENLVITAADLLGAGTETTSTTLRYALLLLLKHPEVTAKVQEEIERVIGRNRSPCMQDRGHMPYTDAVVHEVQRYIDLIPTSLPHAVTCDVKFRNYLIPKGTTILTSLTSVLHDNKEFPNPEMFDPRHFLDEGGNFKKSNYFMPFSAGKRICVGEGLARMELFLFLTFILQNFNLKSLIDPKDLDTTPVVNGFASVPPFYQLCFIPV
The target in the next data set is Cytochrome P450 2C9 (Homo sapiens, UniProt P11712). Briefly: Inhibition of CYP2C9 (unknown origin) at 25 to 50 uM. It is filed as ADME.
Cytochrome P450 2C9, sequence (P11712 whole entry): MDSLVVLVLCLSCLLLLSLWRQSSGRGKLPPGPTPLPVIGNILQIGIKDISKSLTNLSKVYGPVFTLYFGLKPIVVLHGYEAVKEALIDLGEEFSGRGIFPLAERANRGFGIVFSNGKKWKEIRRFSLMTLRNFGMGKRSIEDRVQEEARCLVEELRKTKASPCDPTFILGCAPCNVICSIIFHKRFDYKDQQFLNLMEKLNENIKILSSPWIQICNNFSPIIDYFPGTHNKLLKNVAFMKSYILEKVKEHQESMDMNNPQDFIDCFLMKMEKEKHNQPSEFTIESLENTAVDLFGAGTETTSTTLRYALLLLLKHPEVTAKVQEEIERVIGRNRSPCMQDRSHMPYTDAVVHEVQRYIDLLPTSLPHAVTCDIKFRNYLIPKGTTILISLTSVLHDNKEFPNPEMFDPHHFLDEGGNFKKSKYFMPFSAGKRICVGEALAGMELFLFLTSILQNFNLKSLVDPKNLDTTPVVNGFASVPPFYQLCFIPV
The target of the next data set is T2, Cytochrome P450 1A2 (Homo sapiens, UniProt P05177).
T2 sequence (P05177 whole entry): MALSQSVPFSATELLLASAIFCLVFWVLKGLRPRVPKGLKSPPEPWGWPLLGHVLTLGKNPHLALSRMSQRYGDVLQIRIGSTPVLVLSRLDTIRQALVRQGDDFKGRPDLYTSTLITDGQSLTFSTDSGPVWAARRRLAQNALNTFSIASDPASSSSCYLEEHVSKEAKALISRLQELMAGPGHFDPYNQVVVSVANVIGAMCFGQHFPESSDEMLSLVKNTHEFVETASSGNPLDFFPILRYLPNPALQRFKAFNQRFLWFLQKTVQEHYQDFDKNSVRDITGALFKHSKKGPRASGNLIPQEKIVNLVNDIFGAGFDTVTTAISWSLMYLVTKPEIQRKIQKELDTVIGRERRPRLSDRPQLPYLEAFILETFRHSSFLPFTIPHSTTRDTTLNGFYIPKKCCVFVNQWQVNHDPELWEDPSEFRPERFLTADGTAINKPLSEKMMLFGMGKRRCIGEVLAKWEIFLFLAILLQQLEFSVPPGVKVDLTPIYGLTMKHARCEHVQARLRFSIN
Briefly: Inhibition of CYP1A2 (unknown origin) at 25 to 50 uM. It is filed as ADME.

A short description of data set [10]: Metabolic stability in human liver microsomes assessed as compound remaining after 60 mins. Type of data set: ADME, Microsome. The note with it: read-out: Stability. An outline of the steps:
(§3)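 Compound incubated for 1 h with mouse, dog or human liver microsomes. Percent of parent compound remaining was measured.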

A short description of data set [11]: Metabolic stability in mouse liver microsomes assessed as compound remaining after 60 mins. Type of data set: ADME, Microsome. The note with it: read-out: Stability. An outline of the steps: as §3
(Liver microsomes are a subcellular fraction often used to study metabolism.)

The nature of data set [12]: Metabolic stability in dog liver microsomes assessed as compound remaining after 60 mins. It is filed as ADME, Canis lupus familiaris, Microsome. The conditions noted are these: read-out: Stability. An outline of the steps: as §3
For data set [13], the species on record is Mus musculus. Briefly: Toxicity in ob/ob mouse assessed as effect on body weight. It is filed as organism-based. The note with it: in vivo. An outline of the steps:
(§4)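 ob/ob mice dosed orally and repeatedly in a subchronic study. Blood glucose, serum lipids and body weight were monitored.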

Data set [14] has as its system Mus musculus. Briefly: Toxicity in C57BL/J mouse assessed as hypoglycemic risk at 150 mg/kg. Type of data set: organism-based. On the set-up: dose 150 mg/kg. The note with it: in vivo. An outline of the steps:
(§5)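 C57BL/J6 mice given oral dosing followed by an oral glucose tolerance test. Plasma glucose was tracked over time and glucose AUC reduction calculated. Several doses were tested, including 50 and 150 mg/kg. Hypoglycemia risk was judged from the glucose profiles.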

The test system of data set [15] is Mus musculus. Briefly: Increase in oral glucose tolerance in C57BL/J mouse assessed as reduction in glucose area under curve at 50 mg/kg by OGTT. Type of data set: functional. On the set-up: scale not given: the % may be the effect or the level left. An outline of the steps: as §5
Data set [16] deals with T1, Hexokinase-4. Briefly: Induction of human hepatic glucokinase activity at 5 mM glucose concentration. An outline of the steps:
as §1

Data set [17] is filed under the species Mus musculus. Briefly: Toxicity in ob/ob mouse assessed as effect on serum lipid level. The conditions noted are these: in vivo. Type of data set: organism-based. An outline of the steps:
as §4

The subject of data set [18] is Mus musculus. As to the kind of experiment: Increase in oral glucose tolerance in C57BL/J mouse assessed as reduction in glucose area under curve at 300 mg/kg by OGTT. Type of data set: functional. On the set-up: scale not given: the % may be the effect or the level left.

The structures appear in SMILES notation.

19 compounds from ChEMBL document CHEMBL2311350, “Discovery of a novel phenylethyl benzamide glucokinase activator for the treatment of type 2 diabetes mellitus” (Bioorg Med Chem Lett, 2013) can be followed below.

Regarding `COC[C@H](C)Oc1cc(/C=C/c2cc(F)cc(F)c2F)cc(C(=O)Nc2ccc(C(=O)O)cn2)c1`, it took 0.778 µM to reach a half-maximal effect on Hexokinase-4 [1] (EC50).
`COC[C@H](C)Oc1cc(/C=C/c2ccccc2OC)cc(C(=O)Nc2ccn(C)n2)c1` showed an EC50 on Hexokinase-4 [1] of 0.115 µM.
Turning to `COC[C@H](C)Oc1cc(CCc2c(F)cccc2F)cc(C(=O)Nc2ccc(C(=O)O)cn2)c1`, the results for the bioavailability in data set [2] and in data set [3] were 66% and 85%, respectively. For the same compound, the half-life in data set [4] and in data set [5] was 2.6 h throughout. Moreover, the Vd worked out at 0.33 L/kg in data set [6] and 0.49 L/kg in [7]. In addition, the clearance in data set [8] is 0.43 L/h/kg; in data set [9], 0.15 L/h/kg. Moreover, the “inhibition (INH)” value against Cytochrome P450 3A4, against Cytochrome P450 2D6, at Cytochrome P450 2C19, at Cytochrome P450 2C9 and at Cytochrome P450 1A2 was “Not Active” in each case. Further, the remaining at 1 h in data set [10], in [11] and in data set [12] was above 60% throughout. For the same compound, the Activity entry was “Non-toxic” in the data set filed under Mus musculus [13], “Toxic” with Mus musculus [14], 29.6% in the data set with Mus musculus [15] and “Non-toxic” in the data set listed under Mus musculus [17]. In addition, the EC50 at Hexokinase-4 [16] was 0.085 µM; at Hexokinase-4 [1], 0.07 µM.
`COC[C@H](C)Oc1cc(Oc2cc(F)cc(F)c2)cc(C(=O)Nc2ccc(C(=O)O)cn2)c1` showed a bioavailability in data set [3] of 100%.
For `COC[C@H](C)Oc1cc(/C=C/c2cc(F)ccc2F)cc(C(=O)Nc2ccn(C)n2)c1`, the EC50 at Hexokinase-4 [1] is 0.2 µM.
On Hexokinase-4 [1], `COC[C@H](C)Oc1cc(/C=C/c2ccc([N+](=O)[O-])cc2)cc(C(=O)Nc2ccc(C(=O)O)cn2)c1` gave a half-maximal effective concentration (EC50) of 0.284 µM.
For the compound `COC[C@H](C)Oc1cc(CCc2ccc(F)cc2F)cc(C(=O)Nc2ccn(C)n2)c1`, the concentration giving a half-maximal response (EC50) on Hexokinase-4 [1] worked out at 0.184 µM.
Still for that read-out and setting: the figure for `COC[C@H](C)Oc1cc(/C=C/c2ccc(F)cc2)cc(C(=O)Nc2ccn(C)n2)c1` is 0.119 µM; for `COC[C@H](C)Oc1cc(CCc2c(F)cccc2F)cc(C(=O)Nc2ccn(C)n2)c1` it is 0.131 µM.
In the case of `CN(C)C(=N)NC(=N)N` [METFORMIN], the Activity in the data set on Mus musculus [18] amounted to 29.9%.
For `COC[C@H](C)Oc1cc(/C=C/c2cc(F)cc(F)c2F)cc(C(=O)Nc2ccn(C)n2)c1`, at Hexokinase-4 [1], the EC50 is 0.848 µM.
The same measure, in the same setting: the figure for `COC[C@H](C)Oc1cc(/C=C/c2ccc([N+](=O)[O-])cc2)cc(C(=O)Nc2ccn(C)n2)c1` is 0.852 µM; for `COC[C@H](C)Oc1cc(/C=C/c2ccccc2F)cc(C(=O)Nc2ccn(C)n2)c1` it is 0.08 µM; for `COC[C@H](C)Oc1cc(/C=C/c2ccccc2[N+](=O)[O-])cc(C(=O)Nc2ccn(C)n2)c1` it is 0.283 µM.
Same read-out and setting: the figure for `COC[C@H](C)Oc1cc(CCc2cc(F)cc(F)c2F)cc(C(=O)Nc2ccn(C)n2)c1` is 0.855 µM; for `COC[C@H](C)Oc1cc(/C=C/c2cccc(C)n2)cc(C(=O)Nc2ccn(C)n2)c1` it is 0.132 µM.
The same measure, in the same setting: the figure for `COC[C@H](C)Oc1cc(/C=C/c2c(F)cccc2F)cc(C(=O)Nc2ccn(C)n2)c1` is 0.161 µM; for `COC[C@H](C)Oc1cc(/C=C/c2ccc(F)cc2F)cc(C(=O)Nc2ccn(C)n2)c1` it is 0.109 µM.
`COC[C@H](C)Oc1cc(CCc2ccc(F)cc2)cc(C(=O)Nc2ccn(C)n2)c1`: the EC50 at Hexokinase-4 [1] worked out at 0.216 µM.

By EC50 is commonly meant the concentration giving half of the maximal effect. The term bioavailability denotes the share of a dose that reaches the circulation, judged against a reference dose that is usually intravenous. What is called Vd is the apparent volume that relates the amount in the body to the concentration in plasma or blood. For orientation: clearance means the rate of elimination divided by the concentration.
